Measurements taken from ChEMBL document CHEMBL1938337, “Discovery of novel, potent, and selective inhibitors of 3-phosphoinositide-dependent kinase (PDK1)” (J Med Chem, 2011).
pIC50, pKi: −log10 of the molar value.

Legend:
[1] = biological target: Serine/threonine-protein kinase MARK1 (Homo sapiens, UniProt Q9P0L2); test: Inhibition of MARK1 at 1 uM
[2] = biological target: Calcium/calmodulin-dependent protein kinase type II subunit alpha (Homo sapiens) (UniProt Q9UQM7); test: Inhibition of CAMK2A at 1 uM
[3] = biological target: Proto-oncogene tyrosine-protein kinase Src (Homo sapiens) (UniProt P12931); test: Inhibition of SRC at 1 uM
[4] = Inhibition of p38 at 1 uM
[5] = biological target: Hepatocyte growth factor receptor (Homo sapiens) (UniProt P08581); test: Inhibition of MET at 1 uM
[6] = biological target: Glycogen synthase kinase-3 beta (Homo sapiens, UniProt P49841); test: Inhibition of GSK3-beta
Chain of Glycogen synthase kinase-3 beta (P49841 whole entry): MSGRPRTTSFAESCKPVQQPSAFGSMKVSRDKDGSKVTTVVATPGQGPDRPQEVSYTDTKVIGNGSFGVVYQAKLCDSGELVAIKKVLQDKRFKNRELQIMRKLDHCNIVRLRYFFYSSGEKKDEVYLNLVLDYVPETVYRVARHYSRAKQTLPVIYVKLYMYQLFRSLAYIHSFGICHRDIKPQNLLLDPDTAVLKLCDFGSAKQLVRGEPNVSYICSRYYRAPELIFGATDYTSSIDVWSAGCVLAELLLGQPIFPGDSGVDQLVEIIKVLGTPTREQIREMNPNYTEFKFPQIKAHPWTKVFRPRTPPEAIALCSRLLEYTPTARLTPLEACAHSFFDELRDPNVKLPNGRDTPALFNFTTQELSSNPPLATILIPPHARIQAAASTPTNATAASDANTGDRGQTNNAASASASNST

[7] = biological target: Serine/threonine-protein kinase 26 (Homo sapiens) (UniProt Q9P289); test: Inhibition of MST4 at 1 uM
Aurora kinase A = biological target: T1, Aurora kinase A (Homo sapiens, UniProt O14965); test: Inhibition of Aurora A
T1 sequence (O14965 whole entry): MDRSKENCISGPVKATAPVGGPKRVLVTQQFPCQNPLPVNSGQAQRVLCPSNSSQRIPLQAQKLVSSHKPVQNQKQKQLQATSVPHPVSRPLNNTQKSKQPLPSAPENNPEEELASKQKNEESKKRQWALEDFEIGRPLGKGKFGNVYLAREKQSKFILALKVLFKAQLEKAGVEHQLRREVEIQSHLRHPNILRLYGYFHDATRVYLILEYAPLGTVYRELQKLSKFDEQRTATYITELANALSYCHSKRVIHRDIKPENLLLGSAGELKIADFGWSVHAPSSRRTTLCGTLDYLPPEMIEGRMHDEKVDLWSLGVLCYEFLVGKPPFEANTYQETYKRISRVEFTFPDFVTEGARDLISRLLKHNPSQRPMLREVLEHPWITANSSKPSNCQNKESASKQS

[8] = biological target: Serine/threonine-protein kinase Chk2 (Homo sapiens) (UniProt O96017); test: Inhibition of CHEK2 at 1 uM
Chain of Serine/threonine-protein kinase Chk2 (Homo sapiens) (O96017 whole entry): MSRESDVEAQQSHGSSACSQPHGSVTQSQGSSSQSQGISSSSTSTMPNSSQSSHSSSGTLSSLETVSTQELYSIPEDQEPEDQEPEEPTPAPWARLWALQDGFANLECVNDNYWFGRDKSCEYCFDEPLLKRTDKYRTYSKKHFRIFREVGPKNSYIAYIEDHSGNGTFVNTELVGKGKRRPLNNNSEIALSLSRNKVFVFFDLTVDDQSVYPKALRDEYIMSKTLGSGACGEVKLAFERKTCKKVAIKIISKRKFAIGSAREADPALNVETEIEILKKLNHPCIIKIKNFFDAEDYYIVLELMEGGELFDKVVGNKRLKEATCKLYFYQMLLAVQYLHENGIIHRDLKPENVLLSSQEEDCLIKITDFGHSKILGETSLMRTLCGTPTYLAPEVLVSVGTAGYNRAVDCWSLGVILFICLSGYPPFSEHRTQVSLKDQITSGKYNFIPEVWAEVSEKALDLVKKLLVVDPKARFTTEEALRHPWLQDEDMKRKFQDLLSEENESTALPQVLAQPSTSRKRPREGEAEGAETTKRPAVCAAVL

[9] = biological target: Mitogen-activated protein kinase 1 (Homo sapiens) (UniProt P28482); test: Inhibition of MAPK1 at 1 uM
[10] = biological target: Phosphatidylinositol 4,5-bisphosphate 3-kinase catalytic subunit alpha isoform (Mus musculus, UniProt P42337); test: Inhibition of mouse PI3Kalpha after 30 mins by fluorescence polarization assay
Chain of Phosphatidylinositol 4,5-bisphosphate 3-kinase catalytic subunit alpha isoform (P42337 whole entry, the tested form may be a part, canonical isoform): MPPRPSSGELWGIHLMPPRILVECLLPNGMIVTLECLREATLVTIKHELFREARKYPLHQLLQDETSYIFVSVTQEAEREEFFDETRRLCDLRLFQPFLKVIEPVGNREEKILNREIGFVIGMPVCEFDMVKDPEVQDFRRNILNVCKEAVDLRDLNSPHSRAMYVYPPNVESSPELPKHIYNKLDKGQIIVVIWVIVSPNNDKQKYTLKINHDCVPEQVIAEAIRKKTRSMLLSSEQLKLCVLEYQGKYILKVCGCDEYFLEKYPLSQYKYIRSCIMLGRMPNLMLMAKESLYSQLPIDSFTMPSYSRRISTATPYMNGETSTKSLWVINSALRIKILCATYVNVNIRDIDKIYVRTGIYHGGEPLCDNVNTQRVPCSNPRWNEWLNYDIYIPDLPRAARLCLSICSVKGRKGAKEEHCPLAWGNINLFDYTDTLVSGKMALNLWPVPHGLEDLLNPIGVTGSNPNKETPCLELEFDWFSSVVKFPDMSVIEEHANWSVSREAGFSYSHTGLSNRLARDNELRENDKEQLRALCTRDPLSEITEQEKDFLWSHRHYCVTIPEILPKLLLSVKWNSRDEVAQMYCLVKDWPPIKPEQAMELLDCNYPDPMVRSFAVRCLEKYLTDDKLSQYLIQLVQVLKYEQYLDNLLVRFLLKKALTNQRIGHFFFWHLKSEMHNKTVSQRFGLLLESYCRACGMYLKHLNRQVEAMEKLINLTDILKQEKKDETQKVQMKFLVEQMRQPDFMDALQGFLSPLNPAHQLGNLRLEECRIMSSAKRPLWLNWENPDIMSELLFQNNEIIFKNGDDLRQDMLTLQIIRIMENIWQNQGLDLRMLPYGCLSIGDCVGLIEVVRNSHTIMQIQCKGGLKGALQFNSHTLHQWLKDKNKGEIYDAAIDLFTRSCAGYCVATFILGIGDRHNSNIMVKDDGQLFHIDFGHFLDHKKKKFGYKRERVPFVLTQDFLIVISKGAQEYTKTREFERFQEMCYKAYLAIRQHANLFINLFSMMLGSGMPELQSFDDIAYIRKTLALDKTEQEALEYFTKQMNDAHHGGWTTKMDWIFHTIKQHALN
Method in brief: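 Mouse PI3Kα 0.5 nM with 30 μM PIP₂, 5 mM MgCl₂, 200 μM ATP, 30 min at room temperature (~22 °C); stopped with 10 mM EDTA. Then 3 min with detector mix of 480 nM GST-Grp1 PH domain and 12 nM TAMRA-PIP₃. Fluorescence polarization read in 50 mM Hepes pH 7.4, 150 mM NaCl, 5 mM DTT, 0.05% CHAPS. Duplicate points, nonlinear regression fit.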

[11] = biological target: Serine/threonine-protein kinase pim-2 (Homo sapiens) (UniProt Q9P1W9); test: Inhibition of PIM2 at 1 uM
[12] = biological target: Myosin light chain kinase 2, skeletal/cardiac muscle (Homo sapiens) (UniProt Q9H1R3); test: Inhibition of MYLK2 at 1 uM
[13] = biological target: T2, 3-phosphoinositide-dependent protein kinase 1 (Homo sapiens, UniProt O15530); test: Inhibition of recombinant human His-tagged PDK1 catalytic domain using Ac-Sox-PKTFCGTPEYLAPEVRREPRILSEEEQEMFRDFDYIAD-NH2 as substrate by fluorescence-based spectrophotometry
T2 sequence (O15530 whole entry): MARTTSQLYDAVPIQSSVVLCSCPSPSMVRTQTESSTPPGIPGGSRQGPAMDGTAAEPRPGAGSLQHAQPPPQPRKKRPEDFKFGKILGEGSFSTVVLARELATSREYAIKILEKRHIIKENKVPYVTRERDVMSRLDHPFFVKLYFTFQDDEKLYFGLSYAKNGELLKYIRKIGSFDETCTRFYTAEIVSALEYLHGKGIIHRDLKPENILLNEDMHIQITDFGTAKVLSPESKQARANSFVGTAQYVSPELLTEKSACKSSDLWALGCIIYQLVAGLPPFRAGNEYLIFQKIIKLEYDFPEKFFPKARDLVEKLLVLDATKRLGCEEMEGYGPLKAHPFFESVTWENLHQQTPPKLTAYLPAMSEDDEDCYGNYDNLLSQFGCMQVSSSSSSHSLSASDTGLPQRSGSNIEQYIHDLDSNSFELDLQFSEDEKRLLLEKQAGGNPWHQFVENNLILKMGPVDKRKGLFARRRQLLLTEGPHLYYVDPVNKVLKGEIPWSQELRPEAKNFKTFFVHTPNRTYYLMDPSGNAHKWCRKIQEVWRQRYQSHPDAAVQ

[14] = biological target: MAP kinase-activated protein kinase 2 (Homo sapiens) (UniProt P49137); test: Inhibition of MAPKAPK2 at 1 uM
[15] = biological target: Tyrosine-protein kinase Lck (Homo sapiens) (UniProt P06239); test: Inhibition of LCK at 1 uM
[16] = biological target: Angiopoietin-1 receptor (Homo sapiens) (UniProt Q02763); test: Inhibition of TEK at 1 uM
Chain of Angiopoietin-1 receptor (Homo sapiens) (Q02763 whole entry): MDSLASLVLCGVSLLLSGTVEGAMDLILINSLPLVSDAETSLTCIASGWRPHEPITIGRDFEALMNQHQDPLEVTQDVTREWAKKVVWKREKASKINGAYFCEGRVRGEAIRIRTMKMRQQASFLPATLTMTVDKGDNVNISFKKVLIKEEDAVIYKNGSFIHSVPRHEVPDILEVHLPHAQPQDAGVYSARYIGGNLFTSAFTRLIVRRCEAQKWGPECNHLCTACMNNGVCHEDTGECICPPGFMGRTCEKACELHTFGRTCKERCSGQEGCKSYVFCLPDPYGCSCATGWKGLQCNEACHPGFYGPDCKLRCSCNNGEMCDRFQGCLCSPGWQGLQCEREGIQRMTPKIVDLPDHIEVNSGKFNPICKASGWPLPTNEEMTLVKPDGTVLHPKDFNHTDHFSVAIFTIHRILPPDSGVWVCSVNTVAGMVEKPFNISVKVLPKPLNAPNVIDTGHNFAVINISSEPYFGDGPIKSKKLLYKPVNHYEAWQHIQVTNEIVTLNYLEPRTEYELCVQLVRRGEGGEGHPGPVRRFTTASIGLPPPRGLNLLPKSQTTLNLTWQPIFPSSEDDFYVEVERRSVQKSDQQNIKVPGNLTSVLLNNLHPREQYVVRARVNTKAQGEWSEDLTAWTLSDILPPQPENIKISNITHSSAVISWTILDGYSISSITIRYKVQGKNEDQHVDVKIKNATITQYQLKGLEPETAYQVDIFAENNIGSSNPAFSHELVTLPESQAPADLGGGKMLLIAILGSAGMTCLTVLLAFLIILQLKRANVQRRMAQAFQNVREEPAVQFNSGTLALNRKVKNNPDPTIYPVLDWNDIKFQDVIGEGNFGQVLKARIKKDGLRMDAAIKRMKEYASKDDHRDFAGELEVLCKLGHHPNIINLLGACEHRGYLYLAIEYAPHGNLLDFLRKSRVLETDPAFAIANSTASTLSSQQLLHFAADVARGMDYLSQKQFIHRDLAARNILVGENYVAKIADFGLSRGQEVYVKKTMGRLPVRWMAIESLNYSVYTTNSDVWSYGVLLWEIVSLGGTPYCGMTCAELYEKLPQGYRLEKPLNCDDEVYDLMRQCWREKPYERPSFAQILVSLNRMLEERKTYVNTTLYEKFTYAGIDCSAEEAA

[17] = biological target: Mitogen-activated protein kinase kinase kinase kinase 4 (Homo sapiens) (UniProt O95819); test: Inhibition of MAP4K4 at 1 uM
Chain of Mitogen-activated protein kinase kinase kinase kinase 4 (Homo sapiens) (O95819 2-1239 limits assumed): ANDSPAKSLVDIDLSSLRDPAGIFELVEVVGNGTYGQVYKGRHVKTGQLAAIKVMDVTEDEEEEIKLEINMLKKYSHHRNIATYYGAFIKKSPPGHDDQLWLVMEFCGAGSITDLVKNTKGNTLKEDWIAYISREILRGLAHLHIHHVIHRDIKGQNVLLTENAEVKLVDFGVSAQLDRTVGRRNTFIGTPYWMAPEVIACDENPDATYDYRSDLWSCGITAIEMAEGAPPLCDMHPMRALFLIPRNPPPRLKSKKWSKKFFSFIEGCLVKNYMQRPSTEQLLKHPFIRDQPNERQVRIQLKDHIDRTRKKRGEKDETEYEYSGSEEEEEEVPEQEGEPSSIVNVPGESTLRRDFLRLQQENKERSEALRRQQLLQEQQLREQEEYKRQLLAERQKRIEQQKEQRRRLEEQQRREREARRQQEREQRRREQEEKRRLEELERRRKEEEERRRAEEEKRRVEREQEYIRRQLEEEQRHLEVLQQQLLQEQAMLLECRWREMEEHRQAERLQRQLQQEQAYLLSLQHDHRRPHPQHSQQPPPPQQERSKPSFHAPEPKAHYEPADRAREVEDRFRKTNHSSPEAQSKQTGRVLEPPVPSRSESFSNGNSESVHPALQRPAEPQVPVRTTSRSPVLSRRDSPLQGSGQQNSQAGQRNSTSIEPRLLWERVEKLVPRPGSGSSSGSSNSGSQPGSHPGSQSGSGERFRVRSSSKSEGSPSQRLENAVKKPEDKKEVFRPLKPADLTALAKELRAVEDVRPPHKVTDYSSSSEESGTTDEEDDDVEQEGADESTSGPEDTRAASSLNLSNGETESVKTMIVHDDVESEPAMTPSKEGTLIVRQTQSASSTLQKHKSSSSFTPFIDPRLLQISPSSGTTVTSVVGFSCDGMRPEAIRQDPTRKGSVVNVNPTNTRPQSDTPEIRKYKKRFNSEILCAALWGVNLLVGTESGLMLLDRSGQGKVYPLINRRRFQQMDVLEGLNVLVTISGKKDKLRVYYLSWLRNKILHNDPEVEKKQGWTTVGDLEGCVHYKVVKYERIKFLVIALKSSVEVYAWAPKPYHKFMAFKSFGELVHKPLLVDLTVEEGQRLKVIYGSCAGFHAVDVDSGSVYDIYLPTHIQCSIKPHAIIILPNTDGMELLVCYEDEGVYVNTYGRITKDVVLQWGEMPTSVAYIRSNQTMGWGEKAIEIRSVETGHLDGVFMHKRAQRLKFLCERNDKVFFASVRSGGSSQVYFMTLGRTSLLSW

[18] = biological target: T3, Serine/threonine-protein kinase 3 (Homo sapiens) (UniProt Q13188); test: Inhibition of STK3 at 1 uM
T3 sequence (whole entry): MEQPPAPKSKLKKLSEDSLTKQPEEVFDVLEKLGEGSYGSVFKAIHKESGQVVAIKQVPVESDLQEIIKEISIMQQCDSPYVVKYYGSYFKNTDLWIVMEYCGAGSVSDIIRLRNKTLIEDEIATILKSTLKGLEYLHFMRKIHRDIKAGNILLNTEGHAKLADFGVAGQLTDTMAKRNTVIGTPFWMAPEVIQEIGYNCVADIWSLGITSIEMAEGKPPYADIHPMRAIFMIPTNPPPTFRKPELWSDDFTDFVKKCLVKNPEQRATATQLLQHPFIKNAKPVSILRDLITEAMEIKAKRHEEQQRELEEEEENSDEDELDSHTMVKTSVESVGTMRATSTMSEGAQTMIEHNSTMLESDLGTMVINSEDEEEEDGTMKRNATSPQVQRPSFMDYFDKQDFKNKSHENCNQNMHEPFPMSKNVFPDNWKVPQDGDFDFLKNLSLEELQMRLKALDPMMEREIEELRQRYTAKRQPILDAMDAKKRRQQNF

[19] = biological target: T2, 3-phosphoinositide-dependent protein kinase 1; test: Inhibition of PDK1-mediated AKT1 phosphorylation at T308 in human A549 cells after 2 hrs by ELISA; type: cell-based
Method in brief: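 Cells seeded at 50,000 per well and left to adhere overnight. Inhibitor was added as a 3-fold serial dilution from 0.0169 nM to 10 μM for 2 h, then cells were lysed. Lysates were tested in a commercial pAKT-T308 sandwich ELISA per the kit protocol. IC50 from duplicates, each run repeated at least twice.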

[20] = biological target: RAC-alpha serine/threonine-protein kinase (Homo sapiens, UniProt P31749); test: Inhibition of AKT1 at 1 uM
Chain of RAC-alpha serine/threonine-protein kinase (P31749 whole entry): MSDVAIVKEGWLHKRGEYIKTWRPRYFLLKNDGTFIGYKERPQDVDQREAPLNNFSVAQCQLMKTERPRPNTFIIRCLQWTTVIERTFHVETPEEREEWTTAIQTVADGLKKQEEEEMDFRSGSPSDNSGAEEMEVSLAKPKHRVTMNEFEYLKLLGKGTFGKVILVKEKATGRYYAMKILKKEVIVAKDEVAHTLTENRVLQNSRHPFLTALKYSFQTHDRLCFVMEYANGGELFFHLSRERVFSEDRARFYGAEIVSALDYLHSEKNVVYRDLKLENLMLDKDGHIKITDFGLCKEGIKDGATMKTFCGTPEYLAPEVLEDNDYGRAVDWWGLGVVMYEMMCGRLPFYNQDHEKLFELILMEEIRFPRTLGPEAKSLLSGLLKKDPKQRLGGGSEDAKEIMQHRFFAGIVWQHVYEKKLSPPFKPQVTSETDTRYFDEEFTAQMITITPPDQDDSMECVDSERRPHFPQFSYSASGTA

[21] = biological target: T4, Aurora kinase A (Homo sapiens) (UniProt O14965); test: Inhibition of STK6 at 1 uM
T4 sequence (whole entry): T1 sequence (O14965 whole entry)

**Q.** Which inhibition [1] does the source give for CC(=O)N1CC[C@@H](Nc2cncc(C(=O)c3cn(C(C)C)c4ncnc(N)c34)n2)[C@H]1c1ccccc1 here?
**A.** The inhibition was 47%.

**Q.** What about the inhibition [2] of the same compound?
**A.** The inhibition was 32%.

**Q.** And the inhibition [3]?
**A.** Its inhibition is 14%.

**Q.** And the inhibition [4]?
**A.** Its inhibition is 0%.

**Q.** And the inhibition [5]?
**A.** Its inhibition is 4%.

**Q.** What about the pIC50 [6] of the same compound?
**A.** The pIC50 was 6.07.

**Q.** And the inhibition [7]?
**A.** Its inhibition is -6%.

**Q.** And the pIC50 (Aurora kinase A)?
**A.** The pIC50 was 6.09.

**Q.** And the inhibition [8]?
**A.** Its inhibition is 94%.

**Q.** What about the inhibition [9] of the same compound?
**A.** Its inhibition is 3%.

**Q.** What about the pKi [10] of the same compound?
**A.** Its pKi is 5.72.

**Q.** And the inhibition [11]?
**A.** Its inhibition is -2%.

**Q.** And the inhibition [12]?
**A.** Its inhibition is -2%.

**Q.** And the pKi [13]?
**A.** Its pKi is 8.85.

**Q.** And the inhibition [14]?
**A.** Its inhibition is 6%.

**Q.** And the inhibition [15]?
**A.** The inhibition was 11%.

**Q.** And the inhibition [16]?
**A.** The inhibition was 5%.

**Q.** And the inhibition [17]?
**A.** Its inhibition is 23%.

**Q.** And the inhibition [18]?
**A.** Its inhibition is 0%.

**Q.** And the pIC50 [19]?
**A.** The pIC50 was 6.52.

**Q.** What about the inhibition [20] of the same compound?
**A.** Its inhibition is 15%.

**Q.** And the inhibition [21]?
**A.** Its inhibition is 54%.

**Q.** Which results are given for CC(=O)N1CC[C@@H](Nc2cncc(C(=O)c3cn(C(C)C)c4ncnc(N)c34)n2)[C@H]1c1ccc(F)cc1?
**A.** inhibition [1]: 74%; inhibition [2]: 73%; inhibition [3]: 21%; inhibition [4]: -1%; inhibition [5]: 8%; pIC50 [6]: 6.47; inhibition [7]: 8%; pIC50 (Aurora kinase A): 6.34; inhibition [8]: 99%; inhibition [9]: -4%; pKi [10]: 5.89; inhibition [11]: 7%; inhibition [12]: -8%; pKi [13]: 8.85; inhibition [14]: 2%; inhibition [15]: 22%; inhibition [16]: 19%; inhibition [17]: 50%; inhibition [18]: 12%; pIC50 [19]: 7.10; inhibition [20]: 57%; inhibition [21]: 80%

**Q.** Which inhibition [1] does the source give for CC(C)n1cc(C(=O)c2cncc(N[C@@H]3CCN(C=O)[C@@H]3c3ccc(F)cc3)n2)c2c(N)ncnc21 here?
**A.** Its inhibition is 84%.

**Q.** What about the inhibition [2] of the same compound?
**A.** The inhibition was 62%.

**Q.** And the inhibition [3]?
**A.** The inhibition was 29%.

**Q.** What about the inhibition [4] of the same compound?
**A.** Its inhibition is 6%.

**Q.** And the inhibition [5]?
**A.** Its inhibition is 12%.

**Q.** What about the pIC50 [6] of the same compound?
**A.** Its pIC50 is 6.74.

**Q.** And the inhibition [7]?
**A.** Its inhibition is 4%.

**Q.** What about the pIC50 (Aurora kinase A) of the same compound?
**A.** Its pIC50 is 6.85.

**Q.** And the inhibition [8]?
**A.** The inhibition was 98%.

**Q.** And the inhibition [9]?
**A.** The inhibition was 5%.

**Q.** What about the pKi [10] of the same compound?
**A.** Its pKi is 6.89.

**Q.** And the inhibition [11]?
**A.** The inhibition was 9%.

**Q.** What about the inhibition [12] of the same compound?
**A.** The inhibition was 3%.

**Q.** And the pKi [13]?
**A.** The pKi was 9.15.

**Q.** What about the inhibition [14] of the same compound?
**A.** The inhibition was 6%.

**Q.** And the inhibition [15]?
**A.** Its inhibition is 27%.

**Q.** What about the inhibition [16] of the same compound?
**A.** The inhibition was 10%.

**Q.** What about the inhibition [17] of the same compound?
**A.** The inhibition was 57%.

**Q.** And the inhibition [18]?
**A.** The inhibition was 13%.

**Q.** What about the pIC50 [19] of the same compound?
**A.** The pIC50 was 7.30.

**Q.** What about the inhibition [20] of the same compound?
**A.** Its inhibition is 62%.

**Q.** And the inhibition [21]?
**A.** The inhibition was 81%.
